# Source: ChEMBL document CHEMBL4049429, “Enantiospecific Recognition at the A2B Adenosine Receptor by Alkyl 2-Cyanoimino-4-substituted-6-methyl-1,2,3,4-tetrahydropyrimidine-5-carboxylates” (J Med Chem, 2017)
# How the values were obtained:
# [1] = biological target: T1, Adenosine receptor A3 (Homo sapiens) (UniProt P0DMS8); experiment: Displacement of [3H]NECA from human adenosine A3 receptor expressed in human Hela cell membranes at 1 uM after 180 mins
# T1 sequence (whole entry): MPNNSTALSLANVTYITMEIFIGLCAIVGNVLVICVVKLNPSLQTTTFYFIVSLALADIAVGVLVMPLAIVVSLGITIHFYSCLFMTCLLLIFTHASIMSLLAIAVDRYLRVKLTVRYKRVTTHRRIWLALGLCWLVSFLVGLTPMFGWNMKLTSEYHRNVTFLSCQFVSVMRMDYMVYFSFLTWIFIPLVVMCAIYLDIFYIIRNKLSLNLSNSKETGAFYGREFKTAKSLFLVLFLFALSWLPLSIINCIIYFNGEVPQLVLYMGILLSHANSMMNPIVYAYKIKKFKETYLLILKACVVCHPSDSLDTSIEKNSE
# Summary of the method: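 Membranes from HeLa cells expressing human A3 receptor, labelled with 30 nM [3H]NECA. Nonspecific binding defined with 100 μM R-PIA. Incubated 25 °C, 180 min. Percent inhibition of specific binding at 1 μM, average of n = 2.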
# [2] = biological target: T2, Adenosine receptor A1 (Homo sapiens) (UniProt P30542); experiment: Displacement of [3H]DPCPX from human adenosine A1 receptor expressed in CHO cell membranes at 1 uM after 60 mins
# T2 sequence (whole entry): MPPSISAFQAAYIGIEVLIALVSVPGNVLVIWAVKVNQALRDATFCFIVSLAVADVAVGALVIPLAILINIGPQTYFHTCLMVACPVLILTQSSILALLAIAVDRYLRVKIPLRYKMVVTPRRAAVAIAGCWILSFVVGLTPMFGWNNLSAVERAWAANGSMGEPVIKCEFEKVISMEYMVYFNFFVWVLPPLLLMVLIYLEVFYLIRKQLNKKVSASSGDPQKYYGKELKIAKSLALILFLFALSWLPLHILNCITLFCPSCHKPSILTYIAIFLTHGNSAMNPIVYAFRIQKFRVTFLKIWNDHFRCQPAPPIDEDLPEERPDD
# Summary of the method: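 Membranes from CHO cells expressing human A1 receptor, labelled with 2 nM [3H]DPCPX. Nonspecific binding defined with 10 μM R-PIA. Incubated 25 °C, 60 min. Percent inhibition of specific binding at 1 μM, average of n = 2.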
# [3] = biological target: T3, Adenosine receptor A2b (Homo sapiens) (UniProt P29275); experiment: Displacement of [3H]DPCPX from human adenosine A2B receptor expressed in HEK293 cell membranes at 1 uM after 30 mins
# T3 sequence (whole entry): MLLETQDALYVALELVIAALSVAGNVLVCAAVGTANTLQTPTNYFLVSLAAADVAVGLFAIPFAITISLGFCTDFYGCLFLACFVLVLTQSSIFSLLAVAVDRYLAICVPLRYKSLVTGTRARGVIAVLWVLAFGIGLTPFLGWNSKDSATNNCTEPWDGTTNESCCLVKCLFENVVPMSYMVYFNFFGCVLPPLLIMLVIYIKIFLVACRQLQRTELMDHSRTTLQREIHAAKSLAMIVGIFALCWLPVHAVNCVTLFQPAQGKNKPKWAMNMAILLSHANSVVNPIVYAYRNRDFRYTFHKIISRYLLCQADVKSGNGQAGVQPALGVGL
# Summary of the method: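 HEK-293 membranes expressing human A2B receptor, labelled with 35 nM [3H]DPCPX. Nonspecific binding with 400 μM NECA. 25 °C, 30 min. Percent inhibition of specific binding at 1 μM, average of n = 2.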
# [4] = biological target: Adenosine receptor A2a (Homo sapiens) (UniProt P29274); experiment: Displacement of [3H]4-(2-[7-amino-2-(2-furyl)[1,2,4]triazolo[2,3-a][1,3,5]triazin-5-ylamino]ethyl)phenol from human adenosine A2A receptor expressed in human Hela cell membranes at 1 uM after 30 mins
# Summary of the method: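 Membranes from HeLa cells expressing human A2A receptor, labelled with 3 nM radioligand. Nonspecific binding defined with 50 μM NECA. Incubated 25 °C, 30 min. Percent inhibition of specific binding at 1 μM, average of n = 2.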
# Adenosine receptor A2b = biological target: T4, Adenosine receptor A2b (Homo sapiens, UniProt P29275); experiment: Displacement of [3H]DPCPX from human adenosine A2B receptor expressed in HEK293 cell membranes after 30 mins
# T4 sequence (P29275 whole entry): T3 sequence (whole entry)
# [5] = biological target: T3, Adenosine receptor A2b (Homo sapiens); experiment: Antagonist activity at human adenosine A2B receptor expressed in HEK293 cell […] assessed as inhibition of NECA-stimulated cAMP accumulation preincubated for 15 mins followed by NECA stimulation for 15 mins by enzyme immunoassay; format: functional, cell-based
# Summary of the method: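 Whole HEK-293 cells transfected with human A2B receptor, grown at 37 °C, 5% CO2 in EMEM F-12 with 10% FCS and 1% L-glutamine. Washed, then preincubated 15 min at 37 °C in EMEM-F12/25 mM HEPES pH 7.4 with 30 μM rolipram plus test compound. Stimulated with 10 μM NECA for 15 min. Lysed, intracellular cAMP read by enzyme immunoassay at 450 nm. KB derived from IC50 by the Leff and Dougall method. n = 3, each in duplicate.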
# Adenosine receptor A2a (Homo sapiens), sequence (P29274 whole entry): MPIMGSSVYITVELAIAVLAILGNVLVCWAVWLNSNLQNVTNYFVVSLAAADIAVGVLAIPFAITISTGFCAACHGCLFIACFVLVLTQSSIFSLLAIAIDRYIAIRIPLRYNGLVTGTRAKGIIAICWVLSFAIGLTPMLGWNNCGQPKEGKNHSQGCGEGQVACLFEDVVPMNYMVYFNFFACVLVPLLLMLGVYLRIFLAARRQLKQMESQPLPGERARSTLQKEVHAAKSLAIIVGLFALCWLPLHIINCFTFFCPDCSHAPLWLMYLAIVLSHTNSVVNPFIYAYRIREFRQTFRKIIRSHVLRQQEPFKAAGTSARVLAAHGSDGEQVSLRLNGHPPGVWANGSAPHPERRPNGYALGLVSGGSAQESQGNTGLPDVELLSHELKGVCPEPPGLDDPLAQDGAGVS
Compound,inhibition [1],inhibition [2],inhibition [3],inhibition [4],Ki (Adenosine receptor A2b),Kb [5]
CCOC(=O)C1=C(C)NC(=O)NC1c1cccs1 (stereo unspecified),1%,1%,44%,–,–,–
CCOC(=O)C1=C(C)N/C(=N\C#N)NC1c1cccs1 (racemic),3%,26%,–,33%,51 nM,–
CCOC(=O)C1=C(C)N/C(=N\C#N)NC1c1ccccc1 (racemic),13%,18%,25%,13%,–,–
CC1=C(C(=O)OC(C)C)C(c2ccoc2)N/C(=N/C#N)N1 (racemic),41%,34%,–,25%,59.4 nM,–
CC1=C(C(=O)OC(C)C)[C@@H](c2ccco2)N/C(=N/C#N)N1,4%,2%,–,4%,15.1 nM,–
CC1=C(C(=O)OC(C)C)C(c2ccsc2)NC(=O)N1 (stereo unspecified),1%,–,–,–,–,–
CCOC(=O)C1=C(C)N/C(=N\C#N)NC1c1ccco1 (racemic),20%,27%,–,20%,900 nM,–
CCOC(=O)C1=C(C)NC(=O)NC1c1ccoc1 (stereo unspecified),–,–,–,39%,–,–
CC1=C(C(=O)OC(C)C)C(c2ccccc2)NC(=O)N1 (stereo unspecified),2%,2%,2%,1%,–,–
CCOC(=O)C1=C(C)N/C(=N\C#N)NC1c1ccsc1 (racemic),23%,29%,–,30%,461 nM,–
CC1=C(C(=O)OC(C)C)C(C2CCCC2)NC(=O)N1 (stereo unspecified),7%,1%,3%,1%,–,–
CC1=C(C(=O)OC(C)C)C(C2CCCC2)N/C(=N/C#N)N1 (racemic),3%,3%,11%,5%,–,–
CCOC(=O)C1=C(C)NC(=O)NC1C1CCCC1 (stereo unspecified),18%,3%,2%,1%,–,–
CC1=C(C(=O)OC(C)C)[C@H](c2ccco2)N/C(=N/C#N)N1,1%,18%,23%,10%,–,–
CCOC(=O)C1=C(C)N/C(=N\C#N)NC1C1CCCC1 (racemic),4%,11%,19%,10%,–,–
CCOC(=O)C1=C(C)NC(=O)NC1c1ccco1 (stereo unspecified),–,18%,–,41%,–,–
CC1=C(C(=O)OC(C)C)C(c2ccccc2)N/C(=N/C#N)N1 (racemic),6%,20%,32%,12%,–,–
CC1=C(C(=O)OC(C)C)C(c2cccs2)N/C(=N/C#N)N1 (racemic),27%,31%,–,16%,349 nM,–
CCOC(=O)C1=C(C)NC(=O)NC1c1ccsc1 (stereo unspecified),24%,22%,–,39%,–,–
CCOC(=O)C1=C(C)NC(=O)NC1c1ccccc1 (stereo unspecified),2%,1%,2%,10%,–,–
CC1=C(C(=O)OC(C)C)C(c2ccco2)NC(=O)N1 (stereo unspecified),1%,20%,–,30%,–,–
CC1=C(C(=O)OC(C)C)C(c2ccco2)N/C(=N/C#N)N1 (racemic),4%,21%,–,19%,24.3 nM,116 nM
CCOC(=O)C1=C(C)N/C(=N\C#N)NC1c1ccoc1 (racemic),14%,28%,–,31%,102 nM,–
CC1=C(C(=O)OC(C)C)C(c2ccsc2)N/C(=N/C#N)N1 (racemic),13%,11%,–,18%,647 nM,–
